Key:
[1] = Cytotoxicity against mouse BV2 cells assessed as cell viability at 20 uM by MTT assay; assay type: cell-based, BV-2; conditions: read-out: Activity
Outline: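 BV-2 cells exposed to 20 μM of each compound; viability expressed as percentage of the LPS-only treatment group; three independent experiments, mean SD.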

BV-2 = assay: Antineuroinflammatory activity in mouse BV2 cells assessed as inhibition of nitric oxide production treated 30 mins before LPS challenge measured after 24 hrs by Griess reagent method; assay type: functional, cell-based
Outline: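 Murine microglial BV-2 cells activated with LPS; NO production measured; IC50 taken as the concentration (μM) causing 50% inhibition of NO production in LPS-activated cells.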

[2] = Cytotoxicity against mouse BV2 cells assessed as cell viability by MTT assay; assay type: cell-based, BV-2; conditions: read-out: LD50 (the source's name)
Outline: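 Mouse microglial BV-2 cells activated with LPS and treated with each compound at 20 μM. Viability is expressed as a percentage of the LPS-only group. Values are averages of three independent experiments, given as mean SD.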

Row | SMILES | IC50 (BV-2) | viability at 20 µM [1] | CC50 [2]
1 | C[C@@H]1CC[C@@]2(OC1)O[C@H]1C[C@H]3[C@@H]4CC[C@H]5C[C@@H](O[C@@H]6O[C@H](CO)[C@H](O[C@@H]7O[C@H](CO)[C@@H](O)[C@H](O[C@@H]8OC[C@@H](O[C@@H]9O[C@@H](C)[C@H](O)[C@@H](O)[C@H]9O)[C@H](O)[C@H]8O)[C@H]7O[C@@H]7O[C@H](CO)[C@@H](O)[C@H](O)[C@H]7O)[C@H](O)[C@H]6O)[C@H](O)C[C@]5(C)[C@H]4CC[C@]3(C)[C@H]1[C@@H]2C | 13.2 µM | 86.4% | –
2 | C[C@@H]1CC[C@@]2(OC1)O[C@H]1C[C@H]3[C@@H]4CC[C@H]5C[C@@H](O[C@@H]6O[C@H](CO)[C@H](O[C@@H]7O[C@H](CO)[C@@H](O)[C@H](O[C@@H]8OC[C@@H](O)[C@H](O)[C@H]8O)[C@H]7O[C@@H]7O[C@H](CO)[C@@H](O)[C@H](O)[C@H]7O)[C@H](O)[C@H]6O)[C@H](O)C[C@]5(C)[C@H]4CC[C@]3(C)[C@H]1[C@@H]2C | 17.7 µM | 89.6% | –
3 | C[C@@H]1CC[C@@]2(OC1)O[C@H]1C[C@H]3[C@@H]4CC[C@H]5C[C@@H](O[C@@H]6O[C@H](CO)[C@H](O[C@@H]7O[C@H](CO)[C@@H](O)[C@H](O)[C@H]7O)[C@H](O)[C@H]6O[C@@H]6O[C@@H](C)[C@H](O)[C@@H](O)[C@H]6O)[C@H](O)C[C@]5(C)[C@H]4CC[C@]3(C)[C@H]1[C@@H]2C | 2.7 µM | 38.9% | 3.12 µM

Further lines, with some results ahead:

Row | IC50 (BV-2) | SMILES | viability at 20 µM [1] | CC50 [2]
4 | 14.3 µM | CNC(=N)NCCC[C@H](N)C(=O)O [TILARGININE] | 102% | –
5 | 46.3 µM | C[C@H](CC[C@H](O)[C@@H](C)[C@H]1[C@@H](O)C[C@H]2[C@@H]3CCC4=CC(=O)CC[C@]4(C)[C@H]3C[C@@H](O)[C@]12C)CO[C@@H]1O[C@H](CO)[C@@H](O)[C@H](O)[C@H]1O | 94.8% | –
6 | > 200 µM | C[C@@H](CO)CC[C@H](O)[C@@H](C)[C@H]1[C@@H](O)C[C@H]2[C@@H]3CCC4=CC(=O)CC[C@]4(C)[C@H]3C[C@@H](O)[C@]12C | 93.4% | –

Source: ChEMBL document CHEMBL2331338, “Steroidal constituents from the leaves of Hosta longipes and their inhibitory effects on nitric oxide production” (Bioorg Med Chem Lett, 2013)
